RAD54 inh: blocks human RAD54 Holliday junction branch migration; Q92698; FAM/BHQ fluorescence; inhibition, % at 10.4 µM; 360,000 tested, 0.14% active; AID 602329;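 active means mean normalized replicate activity at least 40 and at least half of replicates scoring 40 or more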;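 further: 0% = median of neutral control wells and 100% = median of positive control wells; inhibitors cause a drop in the FAM fluorescence signal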
PDI inh: blocks human protein disulfide isomerase activity; P07237; PDI insulin aggregation turbidity, A650, 90 min; inhibition, % at 10 µM; 350,000 tested, 0.052% active; AID 588391;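 active means mean inhibition across replicates of 30% or more, whatever share of single replicates reach that level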
Target sequence (P07237 whole entry, looked up): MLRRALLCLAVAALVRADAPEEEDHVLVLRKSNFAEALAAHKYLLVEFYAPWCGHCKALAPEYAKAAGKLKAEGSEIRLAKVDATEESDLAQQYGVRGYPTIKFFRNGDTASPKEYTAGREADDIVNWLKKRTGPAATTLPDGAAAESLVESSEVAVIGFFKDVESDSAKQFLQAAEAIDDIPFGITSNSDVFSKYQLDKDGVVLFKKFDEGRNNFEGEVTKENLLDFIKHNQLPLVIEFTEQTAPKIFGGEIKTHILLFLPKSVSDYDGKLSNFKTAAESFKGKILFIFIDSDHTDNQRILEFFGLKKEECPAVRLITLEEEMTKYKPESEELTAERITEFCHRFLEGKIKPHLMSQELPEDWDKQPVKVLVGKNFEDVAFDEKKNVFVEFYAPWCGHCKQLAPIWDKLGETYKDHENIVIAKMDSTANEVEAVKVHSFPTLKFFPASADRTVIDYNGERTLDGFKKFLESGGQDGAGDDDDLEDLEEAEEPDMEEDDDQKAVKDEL
RAD52 inh: blocks human RAD52 DNA annealing; P43351; recombinant RAD52 DNA annealing, FRET fluorescence; inhibition, % at 18.7 µM; 360,000 tested, 0.46% active; AID 651710;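 active means every replicate showing at least 50% inhibition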
CAL PDZ FP-1: CAL PDZ (human) peptide binding inhibition; 300,000 tested, 0.92% active; Q9HD26; purified CAL PDZ, TMR-peptide fluorescence polarization, 1 h; AID 602252; inhibition, % at 24.9 µM;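 active means mean inhibition of at least 30% with at least half of replicates also reaching 30%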;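 further: 0% = DMSO neutral control and 100% = excess unlabeled competitor peptide PRC23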
CAL PDZ FP-2: human CAL PDZ-peptide interaction inhibition; purified CAL PDZ, TMR-peptide fluorescence polarization, 1 h; Q9HD26; inhibition, % at 20 µM; AID 504414; 330,000 tested, 0.02% active;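 active means highest replicate inhibition of at least 40%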;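 further: plate controls were DMSO neutral control wells for no effect and unlabeled competitor peptide control wells for full effect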
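Material: tagged CAL PDZ protein CerCALP, purified; buffer or medium: sodium phosphate/NaCl buffer pH 7.4 with TCEP, IgG, Thesit; also added: fluorescent TMR peptide probe; schedule: 1 h incubation at room temperature before polarization reading; technique: fluorescence polarization from S- and P-plane intensities, G-factor corrected; control set: unlabelled peptide and DMSO controls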
ERp5 block: ERp5 (human) disulfide isomerase inhibition. Q15084. ERp5 insulin aggregation, absorbance 650 nm, 90 min. inhibition, % at 9.99 µM. 350,000 tested, 0.05% active;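 active means mean replicate inhibition above about 25%, with every replicate also reaching it, limit read from the data, passing the limit was not always enough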
* marks the source's active call; other numbers are inactive results; x = no result given; + = active, no number. Only some compounds are listed: those with a hit (about 1% of all), similar ones and a draw of the others.

SMILES	RAD54 inh	PDI inh	RAD52 inh	CAL PDZ FP-1	CAL PDZ FP-2	ERp5 block
CN(C)c1ccc(/C=N\Nc2nc(-c3ccccc3)cc(=O)[nH]2)cc1	x	3.7	-10.5	70.6*	1.1	2.3
CC(C)C#Cc1ccc2c(c1)O[C@@H](CN(C)C(=O)c1ccncc1)[C@@H](C)CN([C@@H](C)CO)S2(=O)=O	7.7	x	11.5	x	x	4.3
O=C(Nc1ccccc1N1CCOCC1)c1cccnc1	-6.3	-3.7	-8.6	85.4*	9.5	4.5
O=C(COC(=O)/C=C/c1ccccc1[N+](=O)[O-])Nc1ccc(S(=O)(=O)N2CCOCC2)cc1	-18.1	6.4	-14.6	35.2*	-0.2	-7.7
CCCCNS(=O)(=O)c1cc(-c2nn(C)c(=O)c3ccccc23)ccc1C	-5.6	5.6	-3.4	56.2*	-1.2	6.7
CN(C)CCCN(C(=O)COc1ccc(Cl)cc1)c1nc2cc3c(cc2s1)OCCO3	20.1	-3.8	60.0*	-1.5	-4.5	2.5
O=C1[C@@H](c2ccccc2)CC[C@@H]2C=CC[C@H]3CCN1[C@@H]32	x	x	1.0	x	x	30.8*
CCN1C(c2ccccc2)=C(c2ccccc2)S/C1=C\C=C1/SC(=S)N(C)C1=O	x	1.6	x	-6.9	-6.8	x
Cc1noc(C)c1S(=O)(=O)N(C)C[C@@H]1OCCCC[C@H](C)Oc2ccc(NC(=O)C3CCCCC3)cc2C(=O)N([C@H](C)CO)C[C@H]1C	-2.3	x	-36.2	x	x	-15.0
O=C(c1ccc(F)cc1)N1C[C@@H]2N[C@H](C1)C2c1ccc(-c2ccc(F)cc2)cc1 (some centres undefined)	x	x	50.1*	x	x	1.3
CCCNC(=O)N1[C@@H]2CN(C(=O)Nc3ccc(F)cc3)c3ccccc3[C@@H]2[C@@H]1CO	3.9	x	-4.9	x	x	1.6
C[C@H]1CN([C@@H](C)CO)C(=O)c2cccc(NC(=O)Nc3ccc(F)cc3)c2O[C@H]1CN(C)C(=O)Nc1ccc(F)cc1	-10.2	x	-1.0	x	x	2.3
COc1ccc(NC(=O)N2CCCCN3[C@H](CO)[C@H](c4ccc(-c5ccccc5F)cc4)[C@H]3C2)cc1	21.7	x	56.6*	x	x	-1.5
O=C(NCC[C@@H]1CC[C@H](NS(=O)(=O)Cc2ccccc2)[C@H](CO)O1)C1CC1	-10.0	x	-15.9	x	x	0.2
CCOc1ccccc1-c1c2cc(O)c(=O)cc-2oc2cc(O)c(O)cc12	x	-2.9	x	42.5*	126.3*	x
COc1ccc(-n2c(CNC(=O)COc3ccccc3)n[nH]c2=S)cc1	x	9.5	-14.0	41.0*	-0.3	6.4
Cc1cccc(-c2ccc(C3[C@@H]4CN(C(=O)C5CCC5)C[C@H]3N4)cc2)c1 (some centres undefined)	x	x	24.6	x	x	4.5
Cc1nn2c(NCCCN(C)C)c3c(nc2c1-c1ccccc1)CCCC3	x	-6.4	21.4	+	0.0	1.7
CCCN(C)C[C@@H]1Oc2ncc(C#Cc3ccccc3OC)cc2C(=O)N([C@H](C)CO)C[C@@H]1C	5.9	x	56.6*	x	x	-5.8
O=C(Nc1ccc(CN2CCOCC2)cc1)c1ccc(-c2cccc(Cl)c2)o1	-7.7	-1.7	x	89.2*	-3.0	x
CC(C)c1ccc(C(=O)OCC(=O)c2c(N)n(C)c(=O)n(C)c2=O)cc1	4.3	-7.0	-24.5	x	1.0	-3.9
CCCNC(=O)Nc1ccc2c(c1)OC[C@@H](C)N(Cc1ccncc1)C[C@H](C)[C@@H](OC)CN(C)C2=O	5.5	x	4.9	x	x	-3.2
Cc1c(C(=O)N2CCOCC2)c(S(=O)(=O)Nc2ccc(C(C)C)cc2)c(C)n1C	6.6	2.0	-5.0	48.3*	-1.1	-2.5
CN(C)c1ccc2c(c1)[C@@H]1C[C@@H](CC(=O)NCCN3CCCCC3)O[C@H](CO)[C@@H]1O2	55.3*	x	31.6	x	x	4.8
C[C@H]1CCCCO[C@H](CN(C)S(=O)(=O)c2cn(C)cn2)[C@@H](C)CN([C@@H](C)CO)C(=O)c2cc(NC(=O)CCC(F)(F)F)ccc2O1	1.2	x	-13.5	x	x	5.1
SMILES	RAD54 inh	PDI inh	RAD52 inh	CAL PDZ FP-1	CAL PDZ FP-2	ERp5 block
C[C@H](CO)N1C[C@H](C)[C@@H](CN(C)C(=O)c2cnccn2)Oc2cc(C#CC3CC3)ccc2S1(=O)=O	5.8	x	17.6	x	x	2.1
OC[C@H]1[C@@H](c2ccc(C#CC3(O)CCCC3)cc2)[C@H]2CN(Cc3cccnc3)CCCCN21	0.2	x	4.7	x	x	-5.0
O=C(C[C@H]1CC[C@H]2[C@@H](COC[C@H](O)CN2C(=O)c2ccncc2)O1)NC1Cc2ccccc2C1	8.8	x	14.5	x	x	2.7
COc1ccc(C)cc1Nc1nc(N)c2cc(OC)c(OC)cc2n1	50.9*	1.2	x	-2.9	0.1	x
COC(=O)Nc1nnc(COc2cccc(C)c2)s1	x	0.0	-24.9	5.0	x	5.4
CCC(C(=O)NN1C(=O)c2ccccc2C1=O)c1ccccc1 (centres undefined)	0.8	-2.4	-17.0	-5.9	45.4*	7.0
COC(=O)CC1C(=O)NCCN1C(=O)c1ccc([N+](=O)[O-])cc1 (centres undefined)	-7.9	-1.8	2.0	69.6*	-1.2	3.7
CNS(=O)(=O)c1cccc(C(=O)NCC(c2ccco2)N(C)C)c1 (centres undefined)	-1.6	-6.6	-13.5	3.1	-0.8	0.8
